Source: ChEMBL document CHEMBL4425098, “Thiolactomycin-Based Inhibitors of Bacterial β-Ketoacyl-ACP Synthases with in Vivo Activity” (J Med Chem, 2016)
≈ marks a conversion by molar mass, not a printed value. Calls of active or inactive are those of the source. The rule behind the calls is not given here.

Columns and labels:
[1] = test system: Mycobacterium tuberculosis; assay: Antibacterial activity against Mycobacterium tuberculosis H37Rv after 6 days by Alamar blue dye-based colorimetric assay; type: functional; conditions: 144 h
Procedure, shortened: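 M. tuberculosis H37Rv grown to early-mid log phase in Middlebrook 7H9 with 10% OADC and 0.05% Tween 80, added to 1:2 serial compound dilutions, and grown for 6 days at 37°C. Alamar blue then added for a further 24 h. MIC taken as the concentration preventing visible growth and Alamar blue reduction in all replicates.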

Francisella tularensis = assay: Antibacterial activity against Francisella tularensis LVS after 18 to 24 hrs by Alamar blue dye-based colorimetric assay; type: functional
Staphylococcus aureus [2] = assay: Antibacterial activity against methicillin-sensitive Staphylococcus aureus RN4220 after 18 to 24 hrs by Alamar blue dye-based colorimetric assay; type: functional
Procedure, shortened: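 Two-fold serial dilutions from 512 down to 0.25 μg/mL in CAMHB (microbroth dilution); incubated 37 °C for 18–24 h, then Alamar Blue added for a further 4 h. Absorbance read at 570 and 600 nm; percent growth reduction plotted against concentration, MIC90 from non-linear regression; growth and MICs confirmed by optical density.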

Staphylococcus aureus [3] = assay: Antibacterial activity against methicillin-resistant Staphylococcus aureus BAA 1762 after 18 to 24 hrs by Alamar blue dye-based colorimetric assay; type: functional
Yersinia pestis = assay: Antibacterial activity against Yersinia pestis A1122 after 18 to 24 hrs by Alamar blue dye-based colorimetric assay; type: functional
[4] = biological target: T1, 3-oxoacyl-[acyl-carrier-protein] synthase 2 (Staphylococcus aureus, UniProt Q5TKS0); assay: Binding affinity to Staphylococcus aureus wild type FabF expressed in Escherichia coli BL21 (DE3) PlysS cells by intrinsic tryptophan fluorescence quenching-based fluorimetric method
T1 sequence (Q5TKS0 whole entry): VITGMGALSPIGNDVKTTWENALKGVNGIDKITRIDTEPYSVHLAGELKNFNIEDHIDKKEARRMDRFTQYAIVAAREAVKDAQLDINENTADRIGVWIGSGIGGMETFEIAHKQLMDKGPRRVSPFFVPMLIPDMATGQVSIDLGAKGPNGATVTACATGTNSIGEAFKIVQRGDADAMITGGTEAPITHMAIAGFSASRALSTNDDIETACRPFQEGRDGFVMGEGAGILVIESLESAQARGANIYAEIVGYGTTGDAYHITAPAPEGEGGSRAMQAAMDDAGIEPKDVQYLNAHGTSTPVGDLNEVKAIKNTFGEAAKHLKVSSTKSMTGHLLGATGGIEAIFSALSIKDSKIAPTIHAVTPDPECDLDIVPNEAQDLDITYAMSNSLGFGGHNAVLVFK

[5] = biological target: 3-oxoacyl-[acyl-carrier-protein] synthase 2 (Staphylococcus aureus, UniProt Q5TKS0, C165Q); assay: Binding affinity to Staphylococcus aureus FabF C165Q mutant expressed in Escherichia coli BL21 (DE3) PlysS cells by intrinsic tryptophan fluorescence quenching-based fluorimetric method
Procedure, shortened: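 Kd by quenching of intrinsic tryptophan fluorescence (excitation 280 nm, emission 337 nm). Inhibitor stocks in DMSO or buffer were titrated into 1 μM His-tag-purified enzyme in 50 mM Tris-HCl, 150 mM NaCl, 1 mM DTT, pH 8.5. mtFabB was expressed in M. smegmatis MC²155; saFabF was expressed in E. coli BL21(DE3) pLysS.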

[6] = test system: Mycobacterium tuberculosis; assay: Binding affinity to Mycobacterium tuberculosis wild type FabB expressed in Mycobacterium smegmatis MC2 155 by WaterLOGSY-based competition assay
THP-1 = assay: Cytotoxicity against human THP1 cells at < 100 ug/ml after 2 days by Alamar blue assay; type: cell-based; conditions: thp-1, 48 h
Staphylococcus aureus [7] = assay: Antibacterial activity against methicillin-resistant Staphylococcus aureus BAA 1762 infected in Swiss Webster mouse assessed as increase in survival rate at 100 mg/kg, sc administered 1 and 25 hrs post infection measured twice a day for 5 days relative to vehicle-treated control; type: functional, organism-based
Procedure, shortened: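 Mice made neutropenic with cyclophosphamide 4 days and 1 day before infection. MRSA BAA 1762 was given IP as 0.5 mL of 5×10⁷ cells/mL in BHI. Analogues in water/ethanol, or vancomycin in water, were dosed SC at 100 mg/kg/inj at 1 and 25 h post infection. Survival was checked every 12 h for 5 days, n=6–7 per group. Average survival time was compared with vehicle by one-tailed t test.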

Klebsiella pneumoniae = assay: Antibacterial activity against Klebsiella pneumoniae KPC2ST258 infected in Swiss Webster mouse assessed as survival time at 100 mg/kg, sc administered 1, 12 and 24 hrs post infection measured every 12 hrs for 7 days; type: functional
Procedure, shortened: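 K. pneumoniae KPC2ST258 was given IP as 5×10⁶ cfu in BHI broth. Drugs in saline/PEG400/ethanol (40/20/40) were injected SC at 100 mg/kg/inj at 1, 12 and 24 h post infection. Mice were checked every 12 h for 7 days, n=8–10 per group. Average survival time was compared with vehicle by one-tailed t test.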

[8] = test system: Burkholderia pseudomallei; assay: Antibacterial activity against Burkholderia pseudomallei after 18 to 24 hrs by Alamar blue dye-based colorimetric assay; type: functional

## C=C/C(C)=C/[C@@]1(C)SC(=O)C(C)=C1O [THIOLACTOMYCIN]
[1]
  MIC90: 3.1 µg/mL (≈ 14.7 µM)
Francisella tularensis
  MIC90: 2.8 µg/mL (≈ 13.3 µM)
Staphylococcus aureus [2]
  MIC90: 75 µg/mL (≈ 357 µM)
Staphylococcus aureus [3]
  MIC90: 75 µg/mL (≈ 357 µM)
Yersinia pestis
  MIC90: 8 µg/mL (≈ 38 µM)
[4]
  Kd: 107 µM
[5]
  Kd: 88 µM
[6]
  Activity: inactive
THP-1
  Activity: Non-Toxic
Staphylococcus aureus [7]
  Activity: Active
Klebsiella pneumoniae
  MSD: 3.25 days
[8]
  MIC: 8 µg/mL (≈ 38 µM)
